Laboratory results as given in article PMC6605687 (The Journal of General Physiology, 2019).
Residue numbers refer to the chain shown, from its start. Read-outs that look alike come from different tables or passages of the source.

Legend:
Type in all cases: cell-based
rP2X2 Arg290Gln = target: T1, rP2X2 Arg290Gln (Rattus norvegicus, UniProt P49653, R290Q); test: Two-electrode voltage clamp, oocytes expressing rP2X2 Arg290Gln
T1 sequence (P49653 1-472 R290Q): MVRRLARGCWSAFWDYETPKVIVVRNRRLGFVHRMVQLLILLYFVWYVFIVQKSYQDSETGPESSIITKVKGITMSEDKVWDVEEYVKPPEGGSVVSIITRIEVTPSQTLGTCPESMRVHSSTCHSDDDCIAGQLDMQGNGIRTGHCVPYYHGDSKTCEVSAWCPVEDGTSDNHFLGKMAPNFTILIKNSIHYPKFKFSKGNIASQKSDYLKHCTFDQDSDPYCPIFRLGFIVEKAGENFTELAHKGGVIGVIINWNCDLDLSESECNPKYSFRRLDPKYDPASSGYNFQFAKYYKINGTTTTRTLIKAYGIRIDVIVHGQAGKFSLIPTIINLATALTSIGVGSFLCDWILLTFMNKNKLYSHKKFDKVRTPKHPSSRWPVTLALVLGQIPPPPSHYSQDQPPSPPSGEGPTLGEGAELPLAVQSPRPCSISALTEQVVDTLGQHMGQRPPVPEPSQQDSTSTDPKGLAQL
In short: (§1)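 Mutations were made by site-directed mutagenesis. Xenopus oocytes were injected with rP2X2 mRNA and incubated in L-15 at 18°C. Two-electrode voltage clamp was done 1–2 days later at −40 mV under ND96 perfusion (pH 7.4). ATP concentration-response currents were normalised and fitted to a one-component Hill equation for EC50 and Hill coefficient. Results are mean ± SEM, tested by one-way ANOVA with Dunnett's test against WT.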

rP2X2 Lys69Arg = target: T2, rP2X2 Lys69Arg (Rattus norvegicus, UniProt P49653, K69R); test: Two-electrode voltage clamp, oocytes expressing rP2X2 Lys69Arg
T2 sequence (P49653 1-472 K69R): T1 sequence (P49653 1-472 R290Q) with K69R, Q290R

rP2X2 Val70Vah = target: T3, rP2X2 Val70Vah (Rattus norvegicus, UniProt P49653); test: Two-electrode voltage clamp, oocytes expressing rP2X2 Val70Vah
T3 sequence (P49653 1-472): T1 sequence (P49653 1-472 R290Q) with Q290R

rP2X2 Thr184Val = target: T4, rP2X2 Thr184Val (Rattus norvegicus, UniProt P49653, T184V); test: Two-electrode voltage clamp, oocytes expressing rP2X2 Thr184Val
T4 sequence (P49653 1-472 T184V): T1 sequence (P49653 1-472 R290Q) with T184V, Q290R
In short: as §1

rP2X2 Arg290Lys = target: T5, rP2X2 Arg290Lys (Rattus norvegicus, UniProt P49653, R290K); test: Two-electrode voltage clamp, oocytes expressing rP2X2 Arg290Lys
T5 sequence (P49653 1-472 R290K): T1 sequence (P49653 1-472 R290Q) with Q290K
In short: as §1

EC50 (rP2X2 Arg290Gln): 4.9 mM
EC50 (rP2X2 Lys69Arg): > 5 mM
EC50 (rP2X2 Lys69Arg; mean ± SEM): 6 mM
Fold increase in EC50, Val70Vah versus WT (rP2X2 Val70Vah; Val70Vah compared with WT): fourfold
EC50 (rP2X2 Val70Vah; Val70Vah, mean ± SEM): 0.12 ± 0.002 mM
EC50 (rP2X2 Thr184Val): 3.2 mM
Fold increase in EC50 (reduction in sensitivity), Thr184Val versus WT (rP2X2 Thr184Val; Thr184Val compared with WT): 100 fold
EC50 (rP2X2 Arg290Lys): 0.46 ± 0.06 mM
SMILES: Nc1ncnc2c1ncn2[C@@H]1O[C@H](COP(=O)(O)OP(=O)(O)OP(=O)(O)O)[C@@H](O)[C@H]1O [ATP, Adenosine 5′-triphosphate]
